Measurements reported in ChEMBL document CHEMBL3286203, “Reactive oxygen species (ROS) inducible DNA cross-linking agents and their effect on cancer cells and normal lymphocytes” (J Med Chem, 2014).
Active and inactive are the calls of the source. No cut-off for these calls is given here.

What was measured:
[1] = test system: RPMI-8226; experiment: Cytotoxicity against human RPMI8226 cells assessed as growth inhibition at 10 uM after 48 hrs by SRB assay; format: functional, cell-based
How it was run: (§1)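 Single-dose screen run by the NCI Developmental Therapeutics Program (NCI-60). Cells were grown in RPMI 1640 with 5% fetal bovine serum and 2 mM L-glutamine. They were plated at 5000–40 000 cells/well, depending on doubling time. Each line was run in two plates and exposed to 10 μM drug for 48 h at 37 °C, 5% CO2, 100% humidity. Read-out was growth percent.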

[2] = test system: 786-0; experiment: Cytotoxicity against human 786-0 cells assessed as growth inhibition at 10 uM after 48 hrs by SRB assay; format: functional, cell-based
How it was run: (§2)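 NCI DTP 60-cell-line screen run at the NCI. Cells were grown in RPMI 1640 with 5% FBS and 2 mM L-glutamine. They were seeded at 5000–40 000 cells/well depending on doubling time and grown in two plates per line. Each was exposed to a single 10 μM dose for 48 h at 37 °C, 5% CO2, 95% air, 100% humidity. Read-out was percent growth.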

[3] = test system: IGROV-1; experiment: Cytotoxicity against human IGROV1 cells assessed as growth inhibition at 10 uM after 48 hrs by SRB assay; format: functional, cell-based; how it was run: as §2
[4] = test system: CCRF-CEM; experiment: Cytotoxicity against human CCRF-CEM cells assessed as growth inhibition at 10 uM after 48 hrs by SRB assay; format: functional, cell-based; how it was run: as §2
[5] = test system: HL-60(TB); experiment: Cytotoxicity against human HL-60(TB) cells assessed as growth inhibition at 10 uM after 48 hrs by SRB assay; format: functional, cell-based; how it was run: as §2
[6] = test system: U-251; experiment: Cytotoxicity against human U251 cells assessed as growth inhibition at 10 uM after 48 hrs by SRB assay; format: functional, cell-based
How it was run: (§3)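 NCI-60 DTP human tumour line screen. Cells grown in RPMI 1640 with 5% fetal bovine serum and 2 mM L-glutamine, plated at 5000–40 000 cells/well according to doubling time. Single dose of 10 μM for 48 h at 37 °C, 5% CO2, 95% air, 100% humidity, two plates per line. Read-out is growth percent.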

[7] = test system: UO-31; experiment: Cytotoxicity against human UO31 cells assessed as growth inhibition at 10 uM after 48 hrs by SRB assay; format: functional, cell-based; how it was run: as §3
[8] = test system: NCI-H226; experiment: Cytotoxicity against human NCI-H226 cells assessed as growth inhibition at 10 uM after 48 hrs by SRB assay; format: functional, cell-based; how it was run: as §1
[9] = test system: SK-MEL-28; experiment: Cytotoxicity against human SK-MEL-28 cells assessed as growth inhibition at 10 uM after 48 hrs by SRB assay; format: functional, cell-based; how it was run: as §1
[10] = test system: SW-620; experiment: Cytotoxicity against human SW620 cells assessed as growth inhibition at 10 uM after 48 hrs by SRB assay; format: functional, cell-based; how it was run: as §3
[11] = test system: HCC 2998; experiment: Cytotoxicity against human HCC2998 cells assessed as growth inhibition at 10 uM after 48 hrs by SRB assay; format: functional, cell-based; how it was run: as §2
[12] = test system: RXF 393; experiment: Cytotoxicity against human RXF393 cells assessed as growth inhibition at 10 uM after 48 hrs by SRB assay; format: functional, cell-based; how it was run: as §1
[13] = test system: PC-3; experiment: Cytotoxicity against human PC3 cells assessed as growth inhibition at 10 uM after 48 hrs by SRB assay; format: functional, cell-based; how it was run: as §1
[14] = test system: SK-MEL-5; experiment: Cytotoxicity against human SK-MEL-5 cells assessed as growth inhibition at 10 uM after 48 hrs by SRB assay; format: functional, cell-based; how it was run: as §1
[15] = test system: SNB-19; experiment: Cytotoxicity against human SNB19 cells assessed as growth inhibition at 10 uM after 48 hrs by SRB assay; format: functional, cell-based; how it was run: as §3
[16] = test system: MDA-MB-231; experiment: Cytotoxicity against human MDA-MB-231 cells assessed as growth inhibition at 10 uM after 48 hrs by SRB assay; format: functional, cell-based; how it was run: as §1
[17] = Induction of [32P]-labeled 49-mer oligonucleotide duplex DNA 12 with GNC sequence at terminus (unknown origin) interstrand cross-linking at 1 mM after 16 hrs by PAGE in presence of H2O2
How it was run: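 32P-labelled 12a (1.0 μM) annealed with 1.5 equiv of 12b in 10 mM potassium phosphate pH 7 / 100 mM NaCl (65 °C for 3 min, then slow cooling). Duplex incubated with compound (final 1 μM–5 mM), with or without H2O2, in NaCl and potassium phosphate pH 8 at room temperature for 16 h. Quenched in formamide; 20% denaturing PAGE.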

[18] = test system: MDA-MB-468; experiment: Cytotoxicity against human MDA-MB-468 cells assessed as growth inhibition at 10 uM after 48 hrs by SRB assay; format: functional, cell-based; how it was run: as §1
[19] = test system: OVCAR-5; experiment: Cytotoxicity against human OVCAR5 cells assessed as growth inhibition at 10 uM after 48 hrs by SRB assay; format: functional, cell-based; how it was run: as §1
[20] = test system: SF-295; experiment: Cytotoxicity against human SF295 cells assessed as growth inhibition at 10 uM after 48 hrs by SRB assay; format: functional, cell-based; how it was run: as §1
[21] = test system: MCF7; experiment: Cytotoxicity against human MCF7 cells assessed as growth inhibition at 10 uM after 48 hrs by SRB assay; format: functional, cell-based; how it was run: as §1
[22] = test system: NCI-H23; experiment: Cytotoxicity against human NCI-H23 cells assessed as growth inhibition at 10 uM after 48 hrs by SRB assay; format: functional, cell-based; how it was run: as §1
[23] = test system: SF-539; experiment: Cytotoxicity against human SF539 cells assessed as growth inhibition at 10 uM after 48 hrs by SRB assay; format: functional, cell-based; how it was run: as §1
[24] = test system: HOP-92; experiment: Cytotoxicity against human HOP92 cells assessed as growth inhibition at 10 uM after 48 hrs by SRB assay; format: functional, cell-based; how it was run: as §2
[25] = test system: NCI-H322M; experiment: Cytotoxicity against human NCI-H322M cells assessed as growth inhibition at 10 uM after 48 hrs by SRB assay; format: functional, cell-based; how it was run: as §1
[26] = test system: A498; experiment: Cytotoxicity against human A498 cells assessed as growth inhibition at 10 uM after 48 hrs by SRB assay; format: functional, cell-based; how it was run: as §2
[27] = test system: UACC-62; experiment: Cytotoxicity against human UACC62 cells assessed as growth inhibition at 10 uM after 48 hrs by SRB assay; format: functional, cell-based; how it was run: as §3
[28] = test system: ACHN; experiment: Cytotoxicity against human ACHN cells assessed as growth inhibition at 10 uM after 48 hrs by SRB assay; format: functional, cell-based; how it was run: as §2
[29] = test system: NCI-H460; experiment: Cytotoxicity against human NCI-H460 cells assessed as growth inhibition at 10 uM after 48 hrs by SRB assay; format: functional, cell-based; how it was run: as §1
[30] = test system: LOX IMVI; experiment: Cytotoxicity against human LOXIMVI cells assessed as growth inhibition at 10 uM after 48 hrs by SRB assay; format: functional, cell-based; how it was run: as §2
[31] = test system: EKVX; experiment: Cytotoxicity against human EKVX cells assessed as growth inhibition at 10 uM after 48 hrs by SRB assay; format: functional, cell-based; how it was run: as §2
[32] = test system: NCI-H522; experiment: Cytotoxicity against human NCI-H522 cells assessed as growth inhibition at 10 uM after 48 hrs by SRB assay; format: functional, cell-based; how it was run: as §1
[33] = test system: HOP-62; experiment: Cytotoxicity against human HOP62 cells assessed as growth inhibition at 10 uM after 48 hrs by SRB assay; format: functional, cell-based; how it was run: as §2
[34] = test system: MOLT-4; experiment: Cytotoxicity against human MOLT4 cells assessed as growth inhibition at 10 uM after 48 hrs by SRB assay; format: functional, cell-based; how it was run: as §1
[35] = test system: CAKI-1; experiment: Cytotoxicity against human Caki1 cells assessed as growth inhibition at 10 uM after 48 hrs by SRB assay; format: functional, cell-based; how it was run: as §2
[36] = test system: DU-145; experiment: Cytotoxicity against human DU145 cells assessed as growth inhibition at 10 uM after 48 hrs by SRB assay; format: functional, cell-based; how it was run: as §2

| Structure (SMILES) | growth inhibition (GI) [1] | growth inhibition (GI) [2] | growth inhibition (GI) [3] | growth inhibition (GI) [4] | growth inhibition (GI) [5] | growth inhibition (GI) [6] | growth inhibition (GI) [7] | growth inhibition (GI) [8] | growth inhibition (GI) [9] | growth inhibition (GI) [10] | growth inhibition (GI) [11] | growth inhibition (GI) [12] | growth inhibition (GI) [13] | growth inhibition (GI) [14] | growth inhibition (GI) [15] | growth inhibition (GI) [16] | Activity [17] | growth inhibition (GI) [18] | growth inhibition (GI) [19] | growth inhibition (GI) [20] | further results |
| --- | --- | --- | --- | --- | --- | --- | --- | --- | --- | --- | --- | --- | --- | --- | --- | --- | --- | --- | --- | --- | --- |
| CC1(C)OB(c2ccc(N(CCBr)CCBr)cc2)OC1(C)C | Active | Active | Active | Active | Active | Active | Active | Active | Active | Active | Active | Active | Active | Active | Active | Active | 37% | Active | Active | Active | growth inhibition (GI) [21]: Active; growth inhibition (GI) [22]: Active; growth inhibition (GI) [23]: Active; growth inhibition (GI) [24]: Active; growth inhibition (GI) [25]: Active; growth inhibition (GI) [26]: Active; growth inhibition (GI) [27]: Active; growth inhibition (GI) [28]: Active; growth inhibition (GI) [29]: Active; growth inhibition (GI) [30]: Active; growth inhibition (GI) [31]: Active; growth inhibition (GI) [32]: Active; growth inhibition (GI) [33]: Active; growth inhibition (GI) [34]: Active; growth inhibition (GI) [35]: Active; growth inhibition (GI) [36]: Active |
| CC1(C)OB(c2ccc(N(CCBr)CCOS(C)(=O)=O)cc2)OC1(C)C | Active | Active | Active | Active | Active | Active | Active | Active | Active | Active | Active | Active | Active | Active | Active | Active | 37% | Active | Active | Active | growth inhibition (GI) [21]: Active; growth inhibition (GI) [22]: Active; growth inhibition (GI) [23]: Active; growth inhibition (GI) [24]: Active; growth inhibition (GI) [25]: Active; growth inhibition (GI) [26]: Active; growth inhibition (GI) [27]: Active; growth inhibition (GI) [28]: Active; growth inhibition (GI) [29]: Active; growth inhibition (GI) [30]: Active; growth inhibition (GI) [31]: Active; growth inhibition (GI) [32]: Active; growth inhibition (GI) [33]: Active; growth inhibition (GI) [34]: Active; growth inhibition (GI) [35]: Active; growth inhibition (GI) [36]: Active |
